According to ChEMBL document CHEMBL3994667, “Small Molecule Lysyl Oxidase-like 2 (LOXL2) Inhibitors: The Identification of an Inhibitor Selective for LOXL2 over LOX” (ACS Med Chem Lett, 2017):
pIC50: −log10 of the molar value.

Columns and labels:
Lysyl oxidase homolog 2 = target: T1, Lysyl oxidase homolog 2 (Mus musculus, UniProt P58022); assay: Inhibition of full length recombinant mouse LOXL2 expressed in CHO cells assessed as reduction in H2O2 production using DAP as substrate preincubated for 2 hrs followed by substrate addition measured every 2 minutes for 50 minutes in presence of BSA by Amplex red dye based fluorescence assay; assay type: cell-based
T1 sequence (P58022 whole entry): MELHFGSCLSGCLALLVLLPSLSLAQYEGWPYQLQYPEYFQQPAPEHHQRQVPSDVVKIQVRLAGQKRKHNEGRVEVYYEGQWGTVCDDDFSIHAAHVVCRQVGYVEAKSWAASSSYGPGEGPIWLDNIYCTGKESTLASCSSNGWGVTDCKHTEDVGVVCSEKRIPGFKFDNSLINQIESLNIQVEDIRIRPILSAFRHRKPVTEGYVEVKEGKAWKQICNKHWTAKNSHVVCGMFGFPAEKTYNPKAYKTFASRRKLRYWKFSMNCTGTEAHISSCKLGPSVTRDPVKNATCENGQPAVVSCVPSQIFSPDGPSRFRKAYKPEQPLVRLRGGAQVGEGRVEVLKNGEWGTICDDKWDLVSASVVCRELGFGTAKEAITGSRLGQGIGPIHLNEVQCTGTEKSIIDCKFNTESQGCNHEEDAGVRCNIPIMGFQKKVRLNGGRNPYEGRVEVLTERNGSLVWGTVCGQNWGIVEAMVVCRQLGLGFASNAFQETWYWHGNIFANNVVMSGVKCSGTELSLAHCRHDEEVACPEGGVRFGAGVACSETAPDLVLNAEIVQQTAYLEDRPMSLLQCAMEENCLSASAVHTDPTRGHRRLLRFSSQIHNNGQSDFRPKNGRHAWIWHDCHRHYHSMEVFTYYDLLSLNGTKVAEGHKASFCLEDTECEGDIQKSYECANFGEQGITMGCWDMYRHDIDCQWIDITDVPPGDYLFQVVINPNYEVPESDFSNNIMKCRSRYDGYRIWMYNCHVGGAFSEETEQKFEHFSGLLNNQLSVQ
Procedure, shortened: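 Rodent LOXL2 is tested under the same conditions as the BSA-supplemented assay: conditioned media plus BSA, with DAP as substrate and Amplex Red detection of H2O2. Species are mouse and rat. IC50 is the geometric mean x/÷ geometric standard deviation from 3 determinations.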

[1] = target: T2, Amine oxidase [flavin-containing] B (Homo sapiens, UniProt P27338); assay: Inhibition of recombinant human MAO-B at 30 uM using benzylamine as substrate preincubated for 2 hrs followed by substrate addition measured every 30 secs for 10 minutes by Amplex red dye based fluorescence assay
T2 sequence (P27338 whole entry): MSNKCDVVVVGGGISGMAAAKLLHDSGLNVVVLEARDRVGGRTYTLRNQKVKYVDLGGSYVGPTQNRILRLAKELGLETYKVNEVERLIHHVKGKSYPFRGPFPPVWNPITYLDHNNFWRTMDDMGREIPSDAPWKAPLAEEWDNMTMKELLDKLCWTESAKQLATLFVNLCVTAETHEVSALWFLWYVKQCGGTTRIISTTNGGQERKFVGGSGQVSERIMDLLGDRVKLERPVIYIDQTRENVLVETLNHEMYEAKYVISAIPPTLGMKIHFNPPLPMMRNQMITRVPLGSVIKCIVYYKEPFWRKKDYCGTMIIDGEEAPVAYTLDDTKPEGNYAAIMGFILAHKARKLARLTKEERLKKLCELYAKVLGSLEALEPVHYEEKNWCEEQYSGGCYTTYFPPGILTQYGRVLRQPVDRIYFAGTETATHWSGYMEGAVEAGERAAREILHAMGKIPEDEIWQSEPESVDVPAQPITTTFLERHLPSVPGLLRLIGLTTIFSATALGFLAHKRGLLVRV

Protein-lysine 6-oxidase = target: T3, Protein-lysine 6-oxidase (Homo sapiens, UniProt P28300); assay: Inhibition of full length recombinant human LOX expressed in HEK cells assessed as reduction in H2O2 production using DAP as substrate preincubated for 2 hrs followed by substrate addition measured every 2 minutes for 50 minutes in presence of BSA by Amplex red dye based fluorescence assay
T3 sequence (P28300 whole entry): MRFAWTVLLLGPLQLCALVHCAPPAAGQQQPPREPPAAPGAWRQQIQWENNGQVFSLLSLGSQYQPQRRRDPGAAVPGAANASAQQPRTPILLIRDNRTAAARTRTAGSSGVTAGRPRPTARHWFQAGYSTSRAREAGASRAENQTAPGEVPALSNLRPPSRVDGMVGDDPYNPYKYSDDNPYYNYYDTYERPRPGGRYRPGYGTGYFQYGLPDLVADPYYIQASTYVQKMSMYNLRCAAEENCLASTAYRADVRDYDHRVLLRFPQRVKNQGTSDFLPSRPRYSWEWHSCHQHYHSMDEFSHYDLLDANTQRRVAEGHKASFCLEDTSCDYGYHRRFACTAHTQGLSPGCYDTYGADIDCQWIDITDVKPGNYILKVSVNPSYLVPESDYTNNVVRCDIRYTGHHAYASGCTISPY
Procedure, shortened: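 Enzyme source: serum-free conditioned media from HEK cells stably expressing human LOX, with BSA added to give measurable activity. Activity is measured as H2O2 from oxidative deamination of 1,5-diaminopentane (DAP), read by Amplex Red. IC50 is given as geometric mean x/÷ geometric standard deviation, with N-values reported.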

Cytochrome P450 2C9 = Cytochrome P450 2C9 (Homo sapiens, UniProt P11712); assay: Inhibition of CYP2C9 (unknown origin); assay type: ADME
Cytochrome P450 2C9, sequence (P11712 whole entry): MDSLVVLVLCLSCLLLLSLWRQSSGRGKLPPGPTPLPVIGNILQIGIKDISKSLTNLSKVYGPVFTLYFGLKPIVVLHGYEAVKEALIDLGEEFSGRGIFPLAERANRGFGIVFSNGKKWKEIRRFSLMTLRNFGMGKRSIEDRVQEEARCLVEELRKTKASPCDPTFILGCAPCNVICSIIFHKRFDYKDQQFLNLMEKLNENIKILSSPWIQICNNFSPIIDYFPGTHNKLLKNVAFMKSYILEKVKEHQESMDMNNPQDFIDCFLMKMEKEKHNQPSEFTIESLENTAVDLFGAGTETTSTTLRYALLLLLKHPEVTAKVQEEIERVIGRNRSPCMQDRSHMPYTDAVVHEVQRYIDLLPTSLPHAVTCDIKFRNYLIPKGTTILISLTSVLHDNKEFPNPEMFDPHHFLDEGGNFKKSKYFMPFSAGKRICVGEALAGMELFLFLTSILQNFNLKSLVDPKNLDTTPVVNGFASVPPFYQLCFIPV

pIC50 (Lysyl oxidase homolog 2): 6.64 | inhibition (INH) [1]: Not Active | pIC50 (Protein-lysine 6-oxidase): 5.23 | pIC50 (Cytochrome P450 2C9): < 4.52
Structure (SMILES): NCc1ccnc(Cl)c1
